Assay [1] has as its target T1, Glutaminyl-peptide cyclotransferase (Homo sapiens, UniProt Q16769). The assay can be described thus: Inhibition of human recombinant glutaminyl cyclase expressed in Escherichia coli at 100 uM using H-Gln-Gln-H substrate measured for 15 mins by spectrophotometry relative to control.
Target sequence in this assay (Q16769 29-361 limits assumed): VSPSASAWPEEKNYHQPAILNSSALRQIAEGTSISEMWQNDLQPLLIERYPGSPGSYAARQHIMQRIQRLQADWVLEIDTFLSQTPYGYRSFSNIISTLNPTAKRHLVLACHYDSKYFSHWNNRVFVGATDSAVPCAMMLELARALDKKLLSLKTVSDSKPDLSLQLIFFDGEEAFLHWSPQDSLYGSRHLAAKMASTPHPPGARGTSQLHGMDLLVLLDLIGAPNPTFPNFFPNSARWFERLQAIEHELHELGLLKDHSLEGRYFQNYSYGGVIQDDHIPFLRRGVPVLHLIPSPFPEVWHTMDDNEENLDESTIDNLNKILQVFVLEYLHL
Assay [2] deals with T1, Glutaminyl-peptide cyclotransferase. Kind of assay: Inhibition of human recombinant glutaminyl cyclase expressed in Escherichia coli using H-Gln-Gln-H substrate measured for 15 mins by spectrophotometry. The gist of the method: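 Recombinant hQC expressed in E. coli is tested in a glutamic acid dehydrogenase-coupled reaction: 0–4 mM H-Gln-Gln-H, 30 units/ml GDH, 0.5 mM NADH/H+, 15 mM α-ketoglutaric acid, 0.05 M Tris–HCl pH 8.0. Inhibitor is added at several concentrations with the enzyme to start the reaction, and A340 loss is read over 15 min. IC50 is read graphically from log concentration vs % inhibition. Triplicate.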
Target sequence in this assay (Q16769 whole entry): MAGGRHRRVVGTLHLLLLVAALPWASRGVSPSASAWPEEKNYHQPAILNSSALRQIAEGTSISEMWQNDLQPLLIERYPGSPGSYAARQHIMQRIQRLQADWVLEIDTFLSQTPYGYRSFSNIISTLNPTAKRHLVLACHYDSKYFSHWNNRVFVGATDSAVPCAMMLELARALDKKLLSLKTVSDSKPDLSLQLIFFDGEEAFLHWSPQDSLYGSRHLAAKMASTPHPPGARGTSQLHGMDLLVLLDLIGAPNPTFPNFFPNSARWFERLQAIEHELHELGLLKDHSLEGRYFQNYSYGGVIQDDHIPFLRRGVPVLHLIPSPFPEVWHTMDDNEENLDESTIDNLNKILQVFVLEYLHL

A word on the inhibition: it is how much of the control response was suppressed. For `COc1ccc(-c2cc(=O)c3c(O)cc(O)cc3o2)c(OC)c1`, in assay [1], the inhibition came out at 71.7%.

For orientation: IC50 means the point on the concentration scale where inhibition reaches its midpoint. Consider `O=c1cc(-c2ccc(O)cc2)oc2cc(O)ccc12`, for which the inhibition in assay [1] worked out at 71.8%. Moreover, the IC50 in assay [2] is 45.2 µM.

Take `COc1ccc(-c2cc(=O)c3ccc(O)cc3o2)cc1`: the inhibition in assay [1] worked out at 75.2%.

Turning to `O=c1cc(-c2ccc(O)cc2)oc2cc(O)cc(O)c12`, in assay [1], the inhibition was 75.2%.

The values are drawn from ChEMBL document CHEMBL3779838, “Inhibitory effect of flavonoids on human glutaminyl cyclase” (Bioorg Med Chem, 2016).
